Measurements reported in ChEMBL document CHEMBL1152161, “A facile synthesis, antibacterial, and antitubercular studies of some piperidin-4-one and tetrahydropyridine derivatives” (2008).
In brackets after ≈: the same amount, converted by molar mass. Activity calls are given as the source filed them. No cut-off for these calls is given here.

Tests used:
[1] = test system: Staphylococcus epidermidis; assay: Antibacterial activity against methicillin-resistant Staphylococcus epidermidis at 128 ug/mL by broth micro dilution method; type: functional, organism-based
Outline: (§1)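 MIC90 was determined by broth microdilution following NCCLS methods. Linezolid and trovafloxacin were run as positive controls, with DMSO as the negative control. Compounds were tested up to a top concentration of 128.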

Staphylococcus aureus [2] = assay: Antibacterial activity against methicillin-resistant Staphylococcus aureus at 128 ug/mL by broth micro dilution method; type: functional, organism-based; outline: as §1
Enterococcus faecalis [3] = assay: Antibacterial activity against Enterococcus faecalis at 128 ug/mL by broth micro dilution method; type: functional, organism-based
[4] = test system: Staphylococcus epidermidis; assay: Antibacterial activity against Staphylococcus epidermidis at 128 ug/mL by broth micro dilution method; type: functional, organism-based
Klebsiella pneumoniae = assay: Antibacterial activity against Klebsiella pneumoniae at 128 ug/mL by broth micro dilution method; type: functional, organism-based
Escherichia coli [5] = assay: Antibacterial activity against Escherichia coli LCB0010 at 128 ug/mL by broth micro dilution method; type: functional, organism-based
Enterococcus faecium [6] = assay: Antibacterial activity against vancomycin-resistant Enterococcus faecium at 128 ug/mL by broth micro dilution method; type: functional, organism-based; outline: as §1
Pseudomonas aeruginosa = assay: Antibacterial activity against Pseudomonas aeruginosa at 128 ug/mL by broth micro dilution method; type: functional, organism-based
Enterococcus faecalis [7] = assay: Antibacterial activity against vancomycin-resistant Enterococcus faecalis at 128 ug/mL by broth micro dilution method; type: functional, organism-based; outline: as §1
Haemophilus influenzae [8] = assay: Antibacterial activity against Haemophilus influenzae at 128 ug/mL by broth micro dilution method; type: functional, organism-based
Escherichia coli [9] = assay: Antibacterial activity against Escherichia coli LCB0012 at 128 ug/mL by broth micro dilution method; type: functional, organism-based
Staphylococcus aureus [10] = assay: Antibacterial activity against Staphylococcus aureus at 128 ug/mL by broth micro dilution method; type: functional, organism-based
Moraxella catarrhalis [11] = assay: Antibacterial activity against Moraxella catarrhalis at 128 ug/mL by broth micro dilution method; type: functional, organism-based
Escherichia coli [12] = assay: Antibacterial activity against Escherichia coli LCB0011 at 128 ug/mL by broth micro dilution method; type: functional, organism-based
Enterococcus faecalis [13] = assay: Antibacterial activity against vancomycin and linezolid-resistant Enterococcus faecalis at 128 ug/mL by broth micro dilution method; type: functional, organism-based; outline: as §1
Enterococcus faecium [14] = assay: Antibacterial activity against Enterococcus faecium at 128 ug/mL by broth micro dilution method; type: functional, organism-based
Escherichia coli [15] = assay: Antibacterial activity against Escherichia coli LCB0011 by broth micro dilution method; type: functional
Outline: (§2)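 MIC90 was found by broth microdilution following NCCLS methods. Compounds were tested up to a top concentration of […]. Linezolid and trovafloxacin served as positive controls and DMSO as the negative control.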

Escherichia coli [16] = assay: Antibacterial activity against Escherichia coli LCB0012 by broth micro dilution method; type: functional; outline: as §2
Haemophilus influenzae [17] = assay: Antibacterial activity against Haemophilus influenzae by broth micro dilution method; type: functional; outline: as §2
Staphylococcus aureus [18] = assay: Antibacterial activity against Staphylococcus aureus by broth micro dilution method; type: functional; outline: as §2
Enterococcus faecalis [19] = assay: Antibacterial activity against Enterococcus faecalis by broth micro dilution method; type: functional; outline: as §2
Enterococcus faecalis [20] = assay: Antibacterial activity against vancomycin-resistant Enterococcus faecalis by broth micro dilution method; type: functional; outline: as §1
[21] = test system: Staphylococcus epidermidis; assay: Antibacterial activity against methicillin-resistant Staphylococcus epidermidis by broth micro dilution method; type: functional; outline: as §1
Enterococcus faecium [22] = assay: Antibacterial activity against vancomycin-resistant Enterococcus faecium by broth micro dilution method; type: functional; conditions: for MIC90: Enterococcus faecium; outline: as §1
Moraxella catarrhalis [23] = assay: Antibacterial activity against Moraxella catarrhalis by broth micro dilution method; type: functional; outline: as §2
[24] = test system: Staphylococcus epidermidis; assay: Antibacterial activity against Staphylococcus epidermidis by broth micro dilution method; type: functional; outline: as §1
Enterococcus faecium [25] = assay: Antibacterial activity against Enterococcus faecium by broth micro dilution method; type: functional; outline: as §2
Staphylococcus aureus [26] = assay: Antibacterial activity against methicillin-resistant Staphylococcus aureus by broth micro dilution method; type: functional; outline: as §1
Enterococcus faecalis [27] = assay: Antibacterial activity against vancomycin and linezolid-resistant Enterococcus faecalis by broth micro dilution method; type: functional; outline: as §1
[28] = test system: Mycobacterium tuberculosis; assay: Antitubercular activity against Mycobacterium tuberculosis H37Rv ATCC 27294 at 256 ug/mL by radiometric respiratory technique; type: functional, organism-based
[29] = test system: Mycobacterium tuberculosis; assay: Antitubercular activity against Mycobacterium tuberculosis H37Rv ATCC 27294 by radiometric respiratory technique; type: functional
[30] = test system: Mycobacterium tuberculosis; assay: Antitubercular potency, ratio of Isoniazid MIC to drug MIC against Mycobacterium tuberculosis H37Rv ATCC 27294; type: functional
[31] = test system: Mycobacterium tuberculosis; assay: Antitubercular potency, ratio of Rifampicin MIC to drug MIC against Mycobacterium tuberculosis H37Rv ATCC 27294; type: functional

SMILES	Activity [1]	Activity (Staphylococcus aureus [2])	Activity (Enterococcus faecalis [3])	Activity [4]	Activity (Klebsiella pneumoniae)	Activity (Escherichia coli [5])	Activity (Pseudomonas aeruginosa)	Activity (Enterococcus faecalis [7])	Activity (Haemophilus influenzae [8])	Activity (Escherichia coli [9])	Activity (Moraxella catarrhalis [11])	Activity (Escherichia coli [12])	Activity (Enterococcus faecalis [13])	Activity (Enterococcus faecium [14])	MIC90 (Escherichia coli [15])	MIC90 (Escherichia coli [16])	MIC90 (Staphylococcus aureus [18])	MIC90 (Enterococcus faecalis [19])	MIC90 (Enterococcus faecium [22])	MIC [29]	also measured
COc1cc(OC)cc(C2CC(=O)C(C)C(c3cc(OC)cc(OC)c3)N2C(=O)Cn2cnc3ccccc32)c1 (stereo unspecified)	inactive	inactive	inactive	inactive	inactive	inactive	inactive	inactive	inactive	inactive	inactive	inactive	inactive	inactive							Activity (Enterococcus faecium [6]): inactive; Activity (Staphylococcus aureus [10]): inactive
C=Cc1ccc(S(=O)(=O)OC2=C(C(=O)OCC)C(c3ccccc3)N(C(=O)CCl)C(c3ccccc3)C2)cc1 (stereo unspecified)	inactive	inactive	inactive	inactive	inactive	inactive	inactive	inactive			inactive		inactive	inactive	128 µg/mL (≈ 226 µM)	128 µg/mL (≈ 226 µM)					Activity (Enterococcus faecium [6]): inactive; Activity (Staphylococcus aureus [10]): inactive; MIC90 (Haemophilus influenzae [17]): 128 µg/mL (≈ 226 µM)
CC(=O)NC[C@H]1CN(c2ccc(N3CCOCC3)c(F)c2)C(=O)O1 [LINEZOLID]					inactive	inactive	inactive								16 µg/mL (≈ 47.4 µM)	64 µg/mL (≈ 190 µM)	1 µg/mL (≈ 2.96 µM)	2 µg/mL (≈ 5.93 µM)	2 µg/mL (≈ 5.93 µM)		MIC90 (Enterococcus faecalis [20]): 2 µg/mL (≈ 5.93 µM); MIC90 [21]: 2 µg/mL (≈ 5.93 µM); MIC90 (Moraxella catarrhalis [23]): 8 µg/mL (≈ 23.7 µM); MIC90 [24]: 1 µg/mL (≈ 2.96 µM); MIC90 (Enterococcus faecium [25]): 2 µg/mL (≈ 5.93 µM); MIC90 (Staphylococcus aureus [26]): 2 µg/mL (≈ 5.93 µM); MIC90 (Haemophilus influenzae [17]): 16 µg/mL (≈ 47.4 µM); MIC90 (Enterococcus faecalis [27]): 64 µg/mL (≈ 190 µM)
CCOC(=O)C1=C(OS(=O)(=O)c2ccccc2[N+](=O)[O-])CC(c2ccccc2)N(C(=O)CCl)C1c1ccccc1 (stereo unspecified)	inactive	inactive		inactive	inactive	inactive	inactive	inactive	inactive	inactive	inactive		inactive	inactive	128 µg/mL (≈ 219 µM)		64 µg/mL (≈ 109 µM)	128 µg/mL (≈ 219 µM)	128 µg/mL (≈ 219 µM)		Activity [28]: inactive
NNC(=O)c1ccncc1 [ISONIAZID]																				0.25 µg/mL (≈ 1.82 µM)	
CCOC(=O)C1=C(O)CC(c2ccccc2)N(C(=O)Cn2cnc3ccccc32)C1c1ccccc1 (stereo unspecified)	inactive	inactive			inactive	inactive	inactive	inactive	inactive	inactive		inactive		inactive			32 µg/mL (≈ 66.5 µM)	128 µg/mL (≈ 266 µM)	64 µg/mL (≈ 133 µM)	16 µg/mL (≈ 33.2 µM)	MIC90 (Moraxella catarrhalis [23]): 64 µg/mL (≈ 133 µM); MIC90 [24]: 128 µg/mL (≈ 266 µM); Ratio [30]: 1.56; MIC90 (Enterococcus faecalis [27]): 128 µg/mL (≈ 266 µM); Ratio [31]: 200
COc1ccc(C2CC(=O)C(C)C(c3ccc(OC)cc3)N2C(=O)Cn2cnc3ccccc32)cc1 (stereo unspecified)	inactive	inactive	inactive	inactive	inactive	inactive	inactive	inactive	inactive		inactive	inactive	inactive	inactive		128 µg/mL (≈ 265 µM)			128 µg/mL (≈ 265 µM)		Activity (Staphylococcus aureus [10]): inactive
COc1ccccc1C1C(C)C(=O)C(C)C(c2ccccc2OC)N1C(=O)Cn1cnc2ccccc21 (stereo unspecified)	inactive	inactive		inactive	inactive	inactive	inactive	inactive	inactive	inactive	inactive	inactive	inactive	inactive			32 µg/mL (≈ 64.3 µM)	64 µg/mL (≈ 129 µM)	16 µg/mL (≈ 32.2 µM)	128 µg/mL (≈ 257 µM)	Ratio [30]: 0.19; Ratio [31]: 25
CCOC(=O)C1=C(OS(=O)(=O)c2cccs2)CC(c2ccccc2)N(C(=O)CCl)C1c1ccccc1 (stereo unspecified)			inactive		inactive	inactive	inactive	inactive	inactive	inactive			inactive	inactive	128 µg/mL (≈ 234 µM)		32 µg/mL (≈ 58.6 µM)			32 µg/mL (≈ 58.6 µM)	MIC90 [21]: 128 µg/mL (≈ 234 µM); Activity (Enterococcus faecium [22]): 32 µg/mL; MIC90 (Moraxella catarrhalis [23]): 32 µg/mL (≈ 58.6 µM); MIC90 [24]: 64 µg/mL (≈ 117 µM); MIC90 (Staphylococcus aureus [26]): 64 µg/mL (≈ 117 µM); Ratio [30]: 0.78; Ratio [31]: 100
Cc1ccc(C2C(C)C(=O)C(C)C(c3ccc(C)cc3)N2C(=O)Cn2cnc3ccccc32)cc1 (stereo unspecified)	inactive			inactive	inactive	inactive	inactive		inactive		inactive		inactive	inactive	128 µg/mL (≈ 275 µM)		64 µg/mL (≈ 137 µM)	128 µg/mL (≈ 275 µM)	32 µg/mL (≈ 68.7 µM)		MIC90 (Enterococcus faecalis [20]): 128 µg/mL (≈ 275 µM); MIC90 (Staphylococcus aureus [26]): 64 µg/mL (≈ 137 µM)
COc1ccc(C2C(C)C(=O)C(C)C(c3ccc(OC)cc3)N2C(=O)Cn2cnc3ccccc32)cc1 (stereo unspecified)	inactive			inactive	inactive	inactive	inactive	inactive	inactive			inactive	inactive	inactive		128 µg/mL (≈ 257 µM)	16 µg/mL (≈ 32.2 µM)	64 µg/mL (≈ 129 µM)	16 µg/mL (≈ 32.2 µM)	64 µg/mL (≈ 129 µM)	MIC90 (Moraxella catarrhalis [23]): 16 µg/mL (≈ 32.2 µM); MIC90 (Staphylococcus aureus [26]): 128 µg/mL (≈ 257 µM); Ratio [30]: 0.39; Ratio [31]: 50
CC1C(=O)C(C)C(c2ccccc2Cl)N(C(=O)Cn2cnc3ccccc32)C1c1ccccc1Cl (stereo unspecified)		inactive	inactive	inactive	inactive	inactive	inactive	inactive	inactive	inactive	inactive	inactive	inactive	inactive			64 µg/mL (≈ 126 µM)				Activity (Enterococcus faecium [6]): inactive; MIC90 [21]: 128 µg/mL (≈ 253 µM)
Cc1ccc(C2CC(=O)C(C)C(c3ccc(C)cc3)N2C(=O)Cn2cnc3ccccc32)cc1 (stereo unspecified)	inactive	inactive	inactive	inactive	inactive	inactive	inactive	inactive	inactive		inactive	inactive	inactive	inactive		128 µg/mL (≈ 283 µM)			64 µg/mL (≈ 142 µM)		Activity (Staphylococcus aureus [10]): inactive
CO[C@H]1/C=C/O[C@@]2(C)Oc3c(C)c(O)c4c(O)c(c(/C=N/N5CCN(C)CC5)c(O)c4c3C2=O)NC(=O)/C(C)=C\C=C\[C@H](C)[C@H](O)[C@@H](C)[C@@H](O)[C@@H](C)[C@H](OC(C)=O)[C@@H]1C [RIFAMPIN]																				32 µg/mL (≈ 38.9 µM)	
